# Among all 2,400 compounds or so, fewer than 10 were called active.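 How the source made its calls: active means activation of at least 50%; inactive means the rest.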 The list is a sample of the results.
# Biological target: G-protein coupled receptor 183 (Homo sapiens) (UniProt P32249)
# Assay: EBI2 receptor activation without oxysterol – cell-based, single concentration, agonist mode, luminescence, counter-screen for EBI2 antagonist project, confirmation (AID 652000)
# Details: EBI2-expressing cells, 60 min, at 5 µM, stronger effect = higher value, 0% vehicle, 100% 7α,25-dihydroxycholesterol control
# Procedure, shortened: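 System: beta-arrestin reporter cell line; reagent: test wells without oxysterol; dosing: one dose from 10 mM stock, 2.5 nL; times: 37°C overnight seeding and 60-min compound, 25°C dark 60-min detection; signal: luminescence after adding detection reagent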
# Chain of G-protein coupled receptor 183 (Homo sapiens) (P32249 whole entry, looked up): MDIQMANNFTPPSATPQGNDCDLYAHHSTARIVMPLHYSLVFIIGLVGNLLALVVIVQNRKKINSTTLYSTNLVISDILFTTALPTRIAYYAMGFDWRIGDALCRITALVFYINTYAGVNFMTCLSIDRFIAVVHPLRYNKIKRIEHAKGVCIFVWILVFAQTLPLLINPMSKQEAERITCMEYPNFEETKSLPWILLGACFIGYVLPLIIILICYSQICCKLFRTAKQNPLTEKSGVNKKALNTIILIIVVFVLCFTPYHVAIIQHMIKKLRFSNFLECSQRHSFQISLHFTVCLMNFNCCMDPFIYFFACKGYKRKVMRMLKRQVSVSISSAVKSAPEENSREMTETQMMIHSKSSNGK
row,SMILES,activation
1,O=C(NCCNc1ccc([N+](=O)[O-])cc1)c1cccc2c(Br)cccc12,0.12% (inactive)
2,COc1ccccc1N1CCN(C(=O)c2cc(-c3ccc(Br)cc3)on2)CC1,1.43% (inactive)
3,Cc1cccc(C)c1-n1nnnc1C(CCc1ccccc1)N1CCN(C/C=C/c2ccccc2)CC1 (stereo not given),-1.39% (inactive)
4,O=C(CCc1ccccc1)NNC(=O)COc1ccc(Cl)cc1,0.21% (inactive)
5,COc1ccc(-c2nc(N)ncc2-c2ccc(Cl)cc2)c(O)c1,1.03% (inactive)
6,COc1cc(/C=C(\C#N)C(=O)Nc2ccc3ccccc3c2)c([N+](=O)[O-])cc1OC,-0.75% (inactive)
7,O=C(COc1ccc(Cl)cc1)N1CCN(S(=O)(=O)c2ccc(Cl)cc2)CC1,1.62% (inactive)
8,O=C(c1ccc(-n2cnnn2)cc1)N1CCN(C(c2ccccc2)c2ccccc2)CC1,1.53% (inactive)
9,Cc1cc(OCCOc2cccc3cccnc23)c(C)cc1Cl,1.3% (inactive)
10,COc1ccc(C(C(=O)NC2CCCCC2)N(C(=O)c2snc(C(N)=O)c2N)c2ccccc2OC)cc1 (stereo not given),1.3% (inactive)
11,CCCCN=C1C([N+](=O)[O-])=CC=C2C1=NC1(CCCCC1)N2O,-0.38% (inactive)
12,c1ccc(C(c2ccccc2)N2CCN(Cc3nnnn3C3CCCCC3)CC2)cc1,0.25% (inactive)
13,COc1ccc(/C=N/N=C/c2c[nH]c(=O)c(C#N)c2Nc2ccccc2)cc1,-1.52% (inactive)
14,COc1ccc(N(CC(=O)Nc2cc(OC)ccc2OC)S(=O)(=O)c2c(C)noc2C)cc1,1.12% (inactive)
15,Cc1ccc(S(=O)(=O)NCCNC(C)c2ccc(Br)cc2)cc1 (stereo not given),0.98% (inactive)
16,Cc1cccc(-n2c(O)c(C=Nc3ccccc3N)c(=O)[nH]c2=O)c1,-2.25% (inactive)
17,O=C(/C=C/c1cccc([N+](=O)[O-])c1)N1CCN(Cc2ccccc2)CC1,-0.29% (inactive)
18,O=c1[nH]c(CN2CCN(S(=O)(=O)c3ccc4c(c3)OCCO4)CC2)nc2sc3c(c12)CCCC3,-1.11% (inactive)
19,O=C(NCCCc1ccccc1)C1CCC(=O)N(CCc2ccc(Cl)cc2)C1 (stereo not given),1.57% (inactive)
20,COc1ccc(C(=O)/C=C/c2ccc(OC3CSC3)cc2)cc1,2.89% (inactive)
21,CCOC(=O)C1CCN(C(=O)COc2cc(C)c(Br)c(C)c2)CC1,2.25% (inactive)
22,N#Cc1ccc(C2=CC(=O)C[C@H](c3ccc(Cl)cc3)C2)cc1,1.84% (inactive)
23,COc1cccc(NC(=O)Cn2c3ccc(F)cc3c3nc4n(c(=O)c32)CCS4)c1,0.89% (inactive)
24,COc1ccc2cc(C3=CC(=O)C[C@H](c4ccc5c(c4)OCO5)C3)ccc2c1,-1.39% (inactive)
25,CCC(c1nnc(SCC(=O)NNC(=O)c2ccccc2)n1Cc1ccccc1)N(C)C (stereo not given),-1.34% (inactive)
26,Cc1cc(C)c2c(=O)n3c(nc2c1)C(CC(C)C)NC(=O)c1cc2ccccc2cc1-3 (stereo not given),0.75% (inactive)
27,COc1ccc(OCC(=O)N2CCN(C(=O)c3cccs3)CC2)cc1,1.48% (inactive)
28,CCN1CCN(C(=O)CSc2ccc(C)cc2)CC1,0.02% (inactive)
29,Cc1ccc(OCC(=O)N2CCN(S(=O)(=O)c3ccc(Cl)s3)CC2)cc1C,1.84% (inactive)
30,CCCCC(=O)N(C)c1c(CC)nc2c(OCc3ccc(Cl)cc3Cl)cccn12,-1.02% (inactive)
